Measured values from ChEMBL document CHEMBL1240383, “Acquisition of flucytosine, azole, and caspofungin resistance in Candida glabrata bloodstream isolates serially obtained from a hematopoietic stem cell transplant recipient” (2010).
In brackets after ≈: the same amount, converted by molar mass.

Key:
Nakaseomyces glabratus [1] = test: Antimicrobial activity against flucytosine, azole, and caspofungin resistant Candida glabrata bloodstream isolate 2 harboring Fur1 G190D mutation serially obtained from hematopoietic stem cell transplant recipient by Etest
Nakaseomyces glabratus [2] = test: Antimicrobial activity against flucytosine, azole, and caspofungin resistant Candida glabrata bloodstream isolate 4 harboring FKS2 T1988C mutation and overexpressing CDR1 and CDR2 genes serially obtained from hematopoietic stem cell transplant recipient by Etest; format: functional
Outline: (§1)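 MICs by Etest following the strip maker's instructions, with C. parapsilosis ATCC 22019 as control strain. FLC, VRC and 5FC were interpreted by published CLSI criteria. For caspofungin a susceptibility breakpoint of ≤2 mg/liter was used. Isolates were serial C. glabrata blood-culture isolates from one patient, judged the same genotype by PCR of 8 microsatellite regions with fluorescent primers.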

Nakaseomyces glabratus [3] = test: Antimicrobial activity against flucytosine, azole, and caspofungin resistant Candida glabrata bloodstream isolate 5 harboring FKS2 T1988C mutation and overexpressing CDR1 and CDR2 genes serially obtained from hematopoietic stem cell transplant recipient by Etest; format: functional
Outline: as §1

Nakaseomyces glabratus [4] = test: Antimicrobial activity against flucytosine, azole, and caspofungin resistant Candida glabrata bloodstream isolate 3 harboring Fur1 G190D mutation serially obtained from hematopoietic stem cell transplant recipient by Etest
Nakaseomyces glabratus [5] = test: Antimicrobial activity against flucytosine, azole, and caspofungin resistant Candida glabrata bloodstream isolate 1 serially obtained from hematopoietic stem cell transplant recipient by Etest; format: functional
Outline: as §1

Compound C[C@@H]1[C@H](O)[C@@H](C)/C=C/C=C/C=C/C=C/C=C/C=C/C=C/[C@H](O[C@@H]2O[C@H](C)[C@@H](O)[C@H](N)[C@@H]2O)C[C@@H]2O[C@](O)(C[C@@H](O)C[C@@H](O)[C@H](O)CC[C@@H](O)C[C@@H](O)CC(=O)O[C@H]1C)C[C@H](O)[C@H]2C(=O)O [AMPHOTERICIN B] has an MIC (Nakaseomyces glabratus [1]) of 2 µg/mL (≈ 2.16 µM), an MIC (Nakaseomyces glabratus [2]) of 0.75 µg/mL (≈ 0.812 µM) and an MIC (Nakaseomyces glabratus [3]) of 0.75 µg/mL (≈ 0.812 µM). The MIC (Nakaseomyces glabratus [4]) was 0.75 µg/mL (≈ 0.812 µM).

Compound CC[C@H](C)C[C@H](C)CCCCCCCCC(=O)N[C@H]1C[C@@H](O)[C@@H](NCCN)NC(=O)[C@@H]2[C@@H](O)CCN2C(=O)[C@H]([C@H](O)CCN)NC(=O)[C@H]([C@H](O)[C@@H](O)c2ccc(O)cc2)NC(=O)[C@@H]2C[C@@H](O)CN2C(=O)[C@H]([C@@H](C)O)NC1=O [CASPOFUNGIN] has an MIC (Nakaseomyces glabratus [1]) of 0.125 µg/mL (≈ 0.114 µM), an MIC (Nakaseomyces glabratus [2]) of over 32 µg/mL and an MIC (Nakaseomyces glabratus [5]) of 0.19 µg/mL (≈ 0.174 µM). For the same compound, the MIC (Nakaseomyces glabratus [3]) was over 32 µg/mL and the MIC (Nakaseomyces glabratus [4]) was 0.125 µg/mL (≈ 0.114 µM).

OC(Cn1cncn1)(Cn1cncn1)c1ccc(F)cc1F [FLUCONAZOLE] was tested, and the MIC (Nakaseomyces glabratus [1]) was 2 µg/mL (≈ 6.53 µM), the MIC (Nakaseomyces glabratus [2]) was over 256 µg/mL and the MIC (Nakaseomyces glabratus [3]) was over 256 µg/mL. It also gave an MIC (Nakaseomyces glabratus [4]) of 1 µg/mL (≈ 3.27 µM).

Nc1nc(=O)[nH]cc1F [FLUCYTOSINE] showed an MIC (Nakaseomyces glabratus [1]) of over 32 µg/mL, an MIC (Nakaseomyces glabratus [2]) of 0.004 µg/mL (≈ 0.031 µM) and an MIC (Nakaseomyces glabratus [5]) of 0.004 µg/mL (≈ 0.031 µM). The MIC (Nakaseomyces glabratus [3]) was 0.004 µg/mL (≈ 0.031 µM) and the MIC (Nakaseomyces glabratus [4]) was over 32 µg/mL.

For C[C@@H](c1ncncc1F)[C@](O)(Cn1cncn1)c1ccc(F)cc1F [VORICONAZOLE], the MIC (Nakaseomyces glabratus [1]) was 0.125 µg/mL (≈ 0.358 µM), the MIC (Nakaseomyces glabratus [2]) was 12 µg/mL (≈ 34.4 µM) and the MIC (Nakaseomyces glabratus [5]) was 0.25 µg/mL (≈ 0.716 µM). The MIC (Nakaseomyces glabratus [3]) was 16 µg/mL (≈ 45.8 µM) and the MIC (Nakaseomyces glabratus [4]) was 0.047 µg/mL (≈ 0.135 µM).
